Laboratory results from publication PMC8114230 (Inorganic chemistry, 2020).
Where “and” joins values, the source holds several entries; their conditions need not be identical. Identical values can stand only once. Entries after “also recorded” stand apart in the source; their conditions may differ. Like-named read-outs stand apart in the source and are kept apart here. Marks after values point to notes of the source that are not given here.

Tests used:
HeLa cells [1] = assay: Intracellular luminescence by confocal fluorescence microscopy; assay type: cell-based; details: 10 μM, 2 h
In short: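 HeLa cells were kept in DMEM with 10% FBS at 37 °C and 5% CO2. 1 × 10^5 cells were seeded on glass-bottom dishes, and after 24 h they were exposed to the test compound (10 μM in DMEM) for 2 h. Cells were then washed with PBS and imaged in HEPES imaging buffer, pH 7.4. Confocal excitation was 405 nm with 410–550 nm emission. Corrected total cell fluorescence was averaged over at least ten cells.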

[2] = Cyclic voltammetry in acetonitrile; assay type: physicochemical; details: 0.10 M TBAP, irreversible reduction peak
[3] = Solubility in water or PBS; assay type: physicochemical
CHOP = CHOP expression Western blot; assay type: cell-based; details: HeLa cells, 10 μM, 24 h
In short: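 HeLa cells were exposed for 24 h to 10 μM test compound or DMSO vehicle. Lysis was in TBS (pH 7.5) with 1% Triton X-100, DNase and protease inhibitors, on ice 30 min. Samples were run on SDS-PAGE and blotted to PVDF. Blocking was 5% BSA/0.1% Tween-20. Anti-CHOP was applied overnight at 4 °C, then HRP secondary 1 h at room temperature. Detection was by ECL, with β-actin as loading control.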

[4] = PBS pH 7.4; cited from earlier work
[5] = test system: A2780 ovarian cancer xenografts; assay: In vivo tumor growth inhibition, A2780 ovarian cancer xenografts; design: species or system NSG mice
In short: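 NSG mice, about 7 weeks old, received A2780 tumour fragments from propagation mice implanted subcutaneously in the left flank. Groups of at least five were treated once tumours exceeded 100 mm3. Dosing was tail-vein injection twice weekly with vehicle (20% DMSO/PBS) or 5, 10 or 20 mg/kg test compound. Body weight and caliper tumour volume were tracked blinded over 27 days. Endpoints were a dimension >30 mm or burden […]; survival was compared with vehicle.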

Maximum tolerated dose = assay type: in vivo; details: injections in mice
[6] = a week in aqueous solution, even in the presence of glutathione; cited from earlier work
[7] = Luminescence lifetime measurements in PBS; assay type: physicochemical; details: for luminescence lifetime τN2: nitrogen-saturated PBS (pH 7.4); for luminescence lifetime τ: air-equilibrated PBS, 10 μM
In short: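 Test compound was measured at 10 μM in PBS. Time-resolved photon counts were collected in 40 ns bins and fitted to a standard exponential decay. For deoxygenated samples, nitrogen was bubbled through the PBS solution for 20 min before measurement.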

HeLa cells [8] = assay: Puromycin incorporation assay; assay type: cell-based; details: 10 μM, 2 h, then puromycin
In short: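 HeLa cells were exposed for 2 h to 10 μM test compound or DMSO vehicle. Puromycin (10 μM) was then added, and cells were harvested 10 min later. Lysis was in TBS/1% Triton X-100. Samples were run on SDS-PAGE and blotted to PVDF, with blocking in 5% milk/0.1% Tween-20. Anti-puromycin was applied overnight at 4 °C, then HRP secondary 1 h at room temperature. Detection was by ECL, normalised to β-actin.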

HeLa cells [9] = assay: Thioflavin T; assay type: cell-based; details: 10 μM, 30 min post-treatment
In short: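 About 1 × 10^5 HeLa cells were seeded on glass-bottom dishes. After 24 h they were loaded with 5 μM ThT for 2 h, washed, and given fresh medium. Test compound (10 μM) was added in imaging buffer. Confocal images were taken at 0 and 30 min (ex 405 nm, em 410–550 nm). Corrected total cell fluorescence was computed as integrated density minus cell area × mean background.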

Biodistribution in mice = assay type: in vivo; details: BALB/c mice
In short: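 Female BALB/c mice, 6 weeks old, received a 99mTc tricarbonyl isonitrile analogue (51–104 μCi) with the Re test compound (0.2 μmol; 10 μmol/kg) together through a tail vein catheter in 10% EtOH/saline. Animals were killed at 1, 2 and 4 h, and blood (cardiac puncture), organs, muscle, femur and urine were collected. For Re, tissues were digested in nitric acid for 20 h at 25 °C and measured by ICP-OES with a 20 ppm Tb internal standard. Results were expressed as %ID/g.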

HeLa cells [10] = details: MTT assay; cited from earlier work
[11] = air-equilibrated PBS; cited from earlier work
HeLa cells [12] = assay: MTT cytotoxicity assay in HeLa cells; assay type: cell-based; details: 48 h incubation
In short: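 HeLa cells were grown in DMEM with 10% FBS at 37 °C, 5% CO2. Cells were seeded at 4000/well and rested 24 h, then medium was replaced with test-compound dilutions for 48 h. Stocks were in PBS or DMSO. MTT (1 mg/mL in DMEM) was added for 4 h. Formazan was dissolved in 8:1 DMSO/pH 10 glycine buffer and read at 570 nm. Viability was normalised to untreated wells: three independent experiments, six replicates per concentration.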

[13] = Emission spectra and emission quantum yield in PBS; assay type: physicochemical; details: PBS pH 7.4, ≤1% DMSO, air-equilibrated; for emission quantum yield Φ: relative to quinine sulfate
In short: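 Spectra were taken in PBS pH 7.4 with ≤1% DMSO. Quantum yield was set relative to quinine sulfate (Φ = 0.52, 0.5 M H2SO4), cross-checked against harmaline (Φ = 0.32, 0.05 M H2SO4). Excitation was 350 nm, keeping absorbance below 0.1. At least five concentrations of sample and standard were measured. Absorbance at 350 nm was plotted against integrated emission.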

HeLa cells [14] = assay: Mitochondria morphology; assay type: cell-based; details: 10 μM, up to 30 min
In short: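 HeLa cells were loaded with MitoTracker Red FM and Hoechst 33342 for 30 min, then washed. At the microscope, test compound was added to 10 μM final in HEPES imaging buffer (pH 7.4). Confocal images were taken every 2 min up to 30 min: MitoTracker ex 561/em 630–700 nm, Hoechst ex 405/em 410–550 nm. Individual mitochondria were counted in ImageJ at 0, 14 and 30 min, alongside untreated cells.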

[15] = tail vein injection, 0.2 μmol Re / ~100 μCi 99mTc

Molecule	Epc [2] [V vs SCE]	CHOP expression (CHOP)	luminescence lifetime τN2 [7] [μs]	inhibition of protein synthesis (puromycin incorporation) (HeLa cells [8])	increase in ThT fluorescence (HeLa cells [9])	IC50 (HeLa cells [12])	luminescence lifetime τ [7] [μs]	emission maximum λ [13] [nm]	emission quantum yield Φ [13]	further results
Cc1ccc2ccc3ccc(C)nc3c2n1.O=S(=O)([O-])C(F)(F)F.[C-]#[N+]c1ccc(C)cc1.[C-]#[O+].[C-]#[O+].[C-]#[O+].[Re+] [TRIP-1a, fac-[Re(CO)3(dmphen)(ptolICN)]OTf]	−1.25	induce CHOP expression	3.5	most efficient inhibition of protein synthesis	≥ 2 fold	–	–	–	–	intracellular localization pattern (HeLa cells [1]): primarily localized around the nucleus in a punctate pattern; solubility [3]: up to 2 mM; emission maximum λ [4]: 505 nm; emission quantum yield Φ [4]: 3.1 ± 0.3%; effect on tumor growth rate ([5]; 5 mg/kg i.v. twice weekly, 20% DMSO/PBS): no effect on tumor growth rate; effect on tumor growth rate ([5]; 10 mg/kg i.v. twice weekly, 20% DMSO/PBS): no effect on tumor growth rate; effect on tumor growth ([5]; 20 mg/kg i.v. twice weekly, 20% DMSO/PBS): inhibit tumor growth; also recorded: significantly inhibits tumor growth; prolongation of survival relative to the control group ([5]; 20 mg/kg twice weekly): 150%; average tumor volume relative to the vehicle-treated group ([5]; 20 mg/kg, days 10 to 20 after beginning treatment): less than half; side effects / body weight changes ([5]; highest concentrations of TRIP-1a, tumor-bearing NSG mice): minimal body weight changes; local reaction on administration ([5]; i.v. formulation in 20% DMSO/PBS): severe local inflammation; maximum tolerated dose, no obvious sign of distress (Maximum tolerated dose): ≥ 40 mg/kg; degradation in aqueous solution [6]: no measurable degradation; rhenium content in blood, muscle and bone (Biodistribution in mice; ICP-OES): below detectable levels; heart and lung accumulation (Biodistribution in mice; [15]): accumulate in the heart and lungs; kidney uptake (Biodistribution in mice; [15]): large; liver uptake (Biodistribution in mice; [15]): moderate; spleen uptake (Biodistribution in mice; [15]): taken up to a much higher extent in this organ compared to TTIP; IC50 (HeLa cells [10]): 1.4 ± 0.2 µM; luminescence lifetime τ [11]: 1.1^c μs
Cc1ccc(N=[C]=[Re+]2(=[C]=O)(=[C]=O)(=[C]=O)[N]3C=CC=c4ccc5c(c43)[N]2C=CC=5)cc1.O=S(=O)([O-])C(F)(F)F [TRIP-2a, fac-[Re(CO)3(phen)(ptolICN)]OTf]	−1.18	–	10.9	–	–	5.8 ± 0.5 µM	1.8	512	5.3 ± 0.4%	–
O=S(=O)([O-])C(F)(F)F.[C-]#[N+]c1ccc(C)cc1.[C-]#[O+].[C-]#[O+].[C-]#[O+].[Re+].c1ccc(-c2ccccn2)nc1 [TRIP-3a, fac-[Re(CO)3(bpy)(ptolICN)]OTf]	−1.18	–	1.0	not effective translation inhibitors	–	27.5 ± 0.6 µM	0.7	523	6.3 ± 0.2%	change in mitochondrial morphology (mitochondrial fission) (HeLa cells [14]): did not give rise to any changes in mitochondrial morphology
N.N.[Cl][Pt][Cl] [cisplatin, reference compound]	–	–	–	–	–	–	–	–	–	IC50 (HeLa cells [10]): 6.6 ± 0.7 µM
fac-[Re(CO)3(CF3bpy)(ptolICN)]OTf [TRIP-6a]	–	except for the least cytotoxic compound TRIP-6a	0.1	not effective translation inhibitors	unable to change the ThT fluorescence levels relative to untreated cells	53 µM and 53.1 µM	0.1	584	0.8% and 0.8 ± 0.1%	change in mitochondrial morphology (mitochondrial fission) (HeLa cells [14]): did not give rise to any changes in mitochondrial morphology
fac-[Re(CO)3(dmbpy)(ptolICN)]OTf [TRIP-4a]	−1.30	–	1.3	–	–	7.6 ± 0.3 µM	0.8	516	6.7 ± 0.1%	–
fac-[Re(CO)3(dmobpy)(ptolICN)]OTf [TRIP-5a]	−1.33	–	0.7	–	–	8.4 ± 1.9 µM	0.4	525	3.9 ± 0.3%	–
fac-[Re(CO)3(tbutylbpy)(ptolICN)]OTf [TRIP-7a]	−1.30	induce CHOP expression	1.6	most efficient inhibition of protein synthesis	≥ 2 fold	1.2 ± 0.5 µM	0.7	518	7.7 ± 0.2%	intracellular localization pattern (HeLa cells [1]): distributed evenly throughout the cytoplasm
